For one assay, the target named is T1, Ryanodine receptor 2 (Canis lupus familiaris, UniProt Q8WN72).
T1 sequence (Q8WN72 whole entry): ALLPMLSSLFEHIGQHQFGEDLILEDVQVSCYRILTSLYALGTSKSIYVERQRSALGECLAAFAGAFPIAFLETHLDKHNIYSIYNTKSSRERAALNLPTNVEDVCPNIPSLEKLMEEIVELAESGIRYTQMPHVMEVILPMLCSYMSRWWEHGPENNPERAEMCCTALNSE
Nature of the assay: Binding affinity towards ryanodine receptor in canine ventrical preparation. Summed up: (§1)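 Ryanodine receptor binding assays on tissue preparations. Values are means of three to five experiments, each run in duplicate. Results are reported as Ki for the cardiac ventricle preparation.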

Assay [1] can be described thus: Inhibition of contraction on electrical stimulation of cardiac muscle using rat right ventricular muscle strips. In kind it is functional, Muscle tissue. Summed up:
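Physiological function test on intact rat ventricular muscle strips, in which the read-out depends on both tissue penetration and receptor potency. Values are expressed as IC50 from three to five experiments; standard error is reported as percent of the mean.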

For assay [2], the target named is Ryanodine receptor 1 (Oryctolagus cuniculus) (UniProt P11716). Nature of the assay: Displacement of [3H]ryanodine from ryanodine receptor(ryr) of rabbit skeletal muscle. Summed up: (§2)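 Radioligand displacement assays of [3H]ryanodine binding at the ryanodine receptor, one each on rabbit skeletal muscle, mouse brain and canine ventricle preparations. Values are means of three to five experiments, each run in duplicate; standard error is reported as percent of the mean.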
Ryanodine receptor 1 (Oryctolagus cuniculus), sequence (P11716 whole entry): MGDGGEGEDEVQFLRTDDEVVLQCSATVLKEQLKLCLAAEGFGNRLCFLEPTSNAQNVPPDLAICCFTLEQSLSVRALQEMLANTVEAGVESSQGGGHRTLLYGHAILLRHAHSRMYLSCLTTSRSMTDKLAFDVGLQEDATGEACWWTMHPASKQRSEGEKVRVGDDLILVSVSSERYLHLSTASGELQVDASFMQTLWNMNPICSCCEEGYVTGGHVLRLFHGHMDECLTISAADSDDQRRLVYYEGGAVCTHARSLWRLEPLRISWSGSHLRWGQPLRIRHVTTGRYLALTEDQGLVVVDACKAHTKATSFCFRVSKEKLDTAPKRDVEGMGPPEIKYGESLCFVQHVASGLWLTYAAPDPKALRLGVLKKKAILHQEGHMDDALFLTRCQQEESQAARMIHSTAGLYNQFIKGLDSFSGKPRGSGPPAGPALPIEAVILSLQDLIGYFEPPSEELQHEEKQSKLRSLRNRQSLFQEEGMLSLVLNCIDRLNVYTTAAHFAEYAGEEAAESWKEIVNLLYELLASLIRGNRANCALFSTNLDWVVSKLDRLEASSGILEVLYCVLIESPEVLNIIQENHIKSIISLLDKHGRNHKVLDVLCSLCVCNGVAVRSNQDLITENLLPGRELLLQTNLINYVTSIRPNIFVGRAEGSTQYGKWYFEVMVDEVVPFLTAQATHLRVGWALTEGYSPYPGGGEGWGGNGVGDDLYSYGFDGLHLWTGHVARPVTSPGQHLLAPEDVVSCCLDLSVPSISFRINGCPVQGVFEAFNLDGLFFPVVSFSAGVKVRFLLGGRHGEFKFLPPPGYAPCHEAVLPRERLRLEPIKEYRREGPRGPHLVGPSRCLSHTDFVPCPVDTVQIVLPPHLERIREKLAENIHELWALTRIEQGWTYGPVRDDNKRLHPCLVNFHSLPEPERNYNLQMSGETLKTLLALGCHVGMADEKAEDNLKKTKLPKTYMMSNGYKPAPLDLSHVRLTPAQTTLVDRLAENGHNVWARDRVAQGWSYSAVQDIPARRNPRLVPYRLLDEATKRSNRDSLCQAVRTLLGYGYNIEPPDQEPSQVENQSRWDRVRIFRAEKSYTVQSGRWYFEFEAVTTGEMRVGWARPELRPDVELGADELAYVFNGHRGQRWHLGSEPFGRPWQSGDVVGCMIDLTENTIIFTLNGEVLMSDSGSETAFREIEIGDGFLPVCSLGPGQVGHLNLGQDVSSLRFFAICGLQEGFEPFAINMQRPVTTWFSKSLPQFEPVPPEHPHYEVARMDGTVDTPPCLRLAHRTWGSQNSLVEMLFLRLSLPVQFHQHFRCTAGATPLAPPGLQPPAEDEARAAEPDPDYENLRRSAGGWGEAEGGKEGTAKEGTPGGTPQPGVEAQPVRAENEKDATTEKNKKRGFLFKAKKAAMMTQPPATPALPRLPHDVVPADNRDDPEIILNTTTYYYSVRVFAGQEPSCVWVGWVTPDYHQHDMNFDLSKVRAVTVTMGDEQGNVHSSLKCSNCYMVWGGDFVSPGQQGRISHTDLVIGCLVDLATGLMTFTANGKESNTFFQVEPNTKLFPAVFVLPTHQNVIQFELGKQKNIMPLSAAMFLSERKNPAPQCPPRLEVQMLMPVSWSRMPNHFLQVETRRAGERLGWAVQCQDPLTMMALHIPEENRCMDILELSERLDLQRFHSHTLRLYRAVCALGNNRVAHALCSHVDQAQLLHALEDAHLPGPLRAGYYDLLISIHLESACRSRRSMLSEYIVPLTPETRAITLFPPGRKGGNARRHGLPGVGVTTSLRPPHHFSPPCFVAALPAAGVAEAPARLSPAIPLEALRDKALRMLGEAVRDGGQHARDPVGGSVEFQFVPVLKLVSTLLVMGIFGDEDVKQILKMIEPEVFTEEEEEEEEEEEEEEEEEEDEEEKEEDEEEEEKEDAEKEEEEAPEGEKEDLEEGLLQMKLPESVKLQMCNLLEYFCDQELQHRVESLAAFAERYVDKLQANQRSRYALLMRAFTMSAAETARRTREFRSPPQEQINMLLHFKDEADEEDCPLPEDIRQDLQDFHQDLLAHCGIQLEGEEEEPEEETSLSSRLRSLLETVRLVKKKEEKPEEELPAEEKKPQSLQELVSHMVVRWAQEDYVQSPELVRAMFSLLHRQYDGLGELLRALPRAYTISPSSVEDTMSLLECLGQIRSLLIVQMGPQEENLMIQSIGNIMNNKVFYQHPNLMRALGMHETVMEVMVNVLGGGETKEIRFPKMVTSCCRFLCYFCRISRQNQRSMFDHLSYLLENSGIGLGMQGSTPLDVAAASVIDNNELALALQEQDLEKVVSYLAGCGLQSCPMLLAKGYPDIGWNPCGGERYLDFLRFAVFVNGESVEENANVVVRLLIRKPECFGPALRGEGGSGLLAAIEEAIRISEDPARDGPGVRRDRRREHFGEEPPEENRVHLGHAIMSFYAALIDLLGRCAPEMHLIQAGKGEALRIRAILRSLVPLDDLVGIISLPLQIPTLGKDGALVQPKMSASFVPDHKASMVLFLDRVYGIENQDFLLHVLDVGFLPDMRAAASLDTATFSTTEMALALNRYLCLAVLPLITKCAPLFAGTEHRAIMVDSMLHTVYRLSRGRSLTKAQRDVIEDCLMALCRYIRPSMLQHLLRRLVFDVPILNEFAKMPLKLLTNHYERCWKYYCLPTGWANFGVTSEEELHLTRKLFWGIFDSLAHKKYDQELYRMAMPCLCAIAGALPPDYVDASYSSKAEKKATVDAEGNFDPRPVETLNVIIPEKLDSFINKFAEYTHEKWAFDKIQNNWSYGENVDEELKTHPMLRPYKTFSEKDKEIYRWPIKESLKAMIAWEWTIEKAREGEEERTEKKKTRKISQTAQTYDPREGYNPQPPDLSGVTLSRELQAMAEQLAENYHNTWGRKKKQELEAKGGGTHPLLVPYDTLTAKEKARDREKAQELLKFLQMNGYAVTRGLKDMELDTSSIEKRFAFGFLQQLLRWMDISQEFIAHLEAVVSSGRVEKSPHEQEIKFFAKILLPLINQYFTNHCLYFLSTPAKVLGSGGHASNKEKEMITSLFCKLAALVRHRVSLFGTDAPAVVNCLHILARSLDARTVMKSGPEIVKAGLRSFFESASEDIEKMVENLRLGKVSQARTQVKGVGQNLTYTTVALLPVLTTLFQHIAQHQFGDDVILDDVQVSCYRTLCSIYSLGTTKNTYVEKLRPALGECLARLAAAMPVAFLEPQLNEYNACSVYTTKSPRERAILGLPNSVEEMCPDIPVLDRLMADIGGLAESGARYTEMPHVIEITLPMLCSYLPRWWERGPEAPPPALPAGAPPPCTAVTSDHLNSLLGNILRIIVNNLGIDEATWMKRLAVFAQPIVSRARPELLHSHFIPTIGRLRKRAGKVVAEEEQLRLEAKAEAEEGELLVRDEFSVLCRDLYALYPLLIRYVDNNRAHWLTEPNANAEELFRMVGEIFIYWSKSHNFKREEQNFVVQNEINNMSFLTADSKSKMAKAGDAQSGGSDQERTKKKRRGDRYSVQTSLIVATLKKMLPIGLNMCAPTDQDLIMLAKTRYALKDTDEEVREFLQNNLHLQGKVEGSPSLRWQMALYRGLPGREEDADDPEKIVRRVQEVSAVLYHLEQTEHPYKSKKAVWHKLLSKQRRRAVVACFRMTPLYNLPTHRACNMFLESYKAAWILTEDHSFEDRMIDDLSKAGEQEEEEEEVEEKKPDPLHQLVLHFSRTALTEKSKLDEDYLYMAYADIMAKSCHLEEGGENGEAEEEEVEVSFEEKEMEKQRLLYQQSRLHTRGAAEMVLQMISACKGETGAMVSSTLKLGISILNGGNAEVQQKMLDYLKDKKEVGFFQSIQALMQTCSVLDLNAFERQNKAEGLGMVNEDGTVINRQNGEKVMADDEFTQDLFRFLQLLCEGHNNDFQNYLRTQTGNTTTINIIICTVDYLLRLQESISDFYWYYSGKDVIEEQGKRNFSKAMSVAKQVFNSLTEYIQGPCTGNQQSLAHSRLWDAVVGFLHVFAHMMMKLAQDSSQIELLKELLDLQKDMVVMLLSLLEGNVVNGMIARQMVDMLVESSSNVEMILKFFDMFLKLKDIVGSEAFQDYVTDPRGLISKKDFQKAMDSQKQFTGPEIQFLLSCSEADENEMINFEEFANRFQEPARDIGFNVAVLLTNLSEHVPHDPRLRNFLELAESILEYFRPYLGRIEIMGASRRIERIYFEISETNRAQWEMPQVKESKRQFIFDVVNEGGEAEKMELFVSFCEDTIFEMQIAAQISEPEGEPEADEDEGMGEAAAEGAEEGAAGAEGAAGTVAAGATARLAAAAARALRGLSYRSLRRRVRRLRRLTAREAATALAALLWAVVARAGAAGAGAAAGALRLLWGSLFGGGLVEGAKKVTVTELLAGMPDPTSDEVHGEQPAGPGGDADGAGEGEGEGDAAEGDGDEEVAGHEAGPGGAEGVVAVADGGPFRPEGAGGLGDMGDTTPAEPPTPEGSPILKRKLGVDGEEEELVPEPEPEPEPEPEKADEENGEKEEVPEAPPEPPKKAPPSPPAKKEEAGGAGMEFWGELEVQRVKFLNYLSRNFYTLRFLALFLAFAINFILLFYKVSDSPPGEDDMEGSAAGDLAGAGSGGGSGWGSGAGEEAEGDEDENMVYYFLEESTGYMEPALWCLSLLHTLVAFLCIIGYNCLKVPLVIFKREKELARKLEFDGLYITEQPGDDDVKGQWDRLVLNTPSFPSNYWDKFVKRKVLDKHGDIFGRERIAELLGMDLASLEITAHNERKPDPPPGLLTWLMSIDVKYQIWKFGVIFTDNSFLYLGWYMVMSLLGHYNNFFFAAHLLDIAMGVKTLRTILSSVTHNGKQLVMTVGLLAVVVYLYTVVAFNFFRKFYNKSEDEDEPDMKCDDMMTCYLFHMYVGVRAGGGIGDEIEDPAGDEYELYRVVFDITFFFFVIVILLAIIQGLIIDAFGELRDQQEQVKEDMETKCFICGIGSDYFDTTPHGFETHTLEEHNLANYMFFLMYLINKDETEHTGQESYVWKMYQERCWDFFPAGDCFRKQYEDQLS
(In general: Loss of bound radioactivity is the signal in a displacement assay; it reports binding, not function.)

Assay [3] addresses T2, Ryanodine receptor 2 (Canis lupus familiaris) (UniProt Q8WN72).
T2 sequence (whole entry): T1 sequence (Q8WN72 whole entry)
Description: Displacement of [3H]ryanodine binding to ryanodine receptor(ryr) in canine left ventricular membranes. In kind it is cell membranes. Summed up: as §2

In assay [4] the target is Ryanodine receptor 2 (Mus musculus) (UniProt E9Q401). Description: Displacement of [3H]ryanodine from ryanodine receptor(ryr) of Mouse brain.
Assay [5] can be described thus: Inhibitory activity against ryanodine receptor in Mouse brain. The class given is functional, tissue-based.
A short description of assay [6]: Inhibitory activity against ryanodine receptor in rabbit muscle. In kind it is functional, Oryctolagus cuniculus. Summed up: as §1
A short description of assay [7]: Inhibition of the contraction on electrical stimulation of cardiac muscle using rat right ventricular muscle strips. The conditions noted are these: Muscle tissue. The class given is functional, tissue-based. Summed up:
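Contractility test on intact rat ventricular muscle strips. The read-out reflects both tissue penetration and receptor action. Values are means of three to five experiments, expressed as IC50.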

Consider eleven compounds from ChEMBL document CHEMBL1129336, “Ryanodine action at calcium release channels. 2. relation to substituents of the cyclohexane ring” (J Med Chem, 1996).

For orientation: Ki means a measure of affinity in units of concentration, obtained from inhibition or displacement. On Ryanodine receptor 2, `CC(C)[C@@]1(O)[C@@H](OC(=O)c2ccc[nH]2)[C@@]2(O)[C@@]3(C)C[C@]4(O)O[C@@]5([C@H](O)[C@@H](C)CC[C@]35O)[C@@]2(O)[C@@]14C` [RYANODINE] had a Ki of 1.8 nM.
In the case of `CC1CCC2(O)C3(C)CC4(O)OC2(C1O)C1(O)C3(O)C(OC(=O)c2ccc[nH]2)C(O)(C(C)C)C41C` (stereo not given), the Relative activity in assay [1] turned out to be 34; in assay [2], 97.
Take `CC(C)C1(O)C(OC(=O)c2ccc[nH]2)C2(O)C3(C)CC4(O)OC5(CCCCC35O)C2(O)C41C` (stereo not given): in assay [2], the Relative activity was determined as 6.5.
Consider `CC(C)C1(O)C(OC(=O)c2ccc[nH]2)C2(O)C3(C)CC4(O)OC5(CC(O)CCC35O)C2(O)C41C` (stereo not given), for which the Relative activity came to 28 in assay [1], 0.42 in assay [3] and 0.2 in assay [2].
In turn, `C=C1CCC2(O)C3(C)CC4(O)OC2(C1OC(=O)c1ccccc1)C1(O)C3(O)C(OC(=O)c2ccc[nH]2)C(O)(C(C)C)C41C` (stereo not given) returned a Relative activity in assay [2] of 3.9.
`CC1CCC2(O)C3(C)CC4(O)OC2(NC1=O)C1(O)C3(O)C(OC(=O)c2ccc[nH]2)C(O)(C(C)C)C41C` (stereo not given): the Relative activity in assay [1] was 11; in assay [3] it was 7.4; in assay [2] it was 42.
For the compound `CC1CCC2(O)C3(C)CC4(O)OC2(C1N)C1(O)C3(O)C(OC(=O)c2ccc[nH]2)C(O)(C(C)C)C41C` (stereo not given), in assay [2], the Relative activity is 68.
Usually IC50 stands for the concentration that inhibits the measured activity by half. Take `CC(C)[C@@]1(O)[C@@H](OC(=O)c2cc[nH]c2)[C@@]2(O)[C@]3(C)C[C@@]4(O)O[C@@]5([C@H](O)[C@@H](C)CC[C@]35O)[C@@]2(O)[C@@]41C` [RYANODINE]: the Relative activity in assay [4] and in assay [2] was 100 throughout. The IC50 in assay [5] came to 3.3 nM; in assay [6] it was 3.5 nM; in assay [7], 34 nM.
Consider `CO/N=C1\C(C)CCC2(O)C3(C)CC4(O)OC12C1(O)C3(O)C(OC(=O)c2ccc[nH]2)C(O)(C(C)C)C41C` (stereo not given), for which the Relative activity is 34 in assay [1], 17 in assay [3] and 13 in assay [2].
The like results for `CONC1C(C)CCC2(O)C3(C)CC4(O)OC12C1(O)C3(O)C(OC(=O)c2ccc[nH]2)C(O)(C(C)C)C41C` (stereo not given) were, in that order, 31, 36 and 68.
Consider `CC1=CCC2(O)C3(C)CC4(O)OC2(C1O)C1(O)C3(O)C(OC(=O)c2ccc[nH]2)C(O)(C(C)C)C41C` (stereo not given), for which the Relative activity is 11 in assay [1] and 26 in assay [2].
